An excerpt weighted towards active compounds, which were near 2.6% of everything screened.
SENP7 inh – SENP7 protease inhibitors, primary screen, biochemical, luminescence, uHTS; Sentrin-specific protease 7 (Homo sapiens), Q9BQF6; recombinant SENP7, Z-RLRGG-aminoluciferin luminescence, 40 min; inhibition, % at 5 µM; 1.5% of 330,000 active;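 active = inhibition above about 50% at the single test dose, limit read from the data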;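 also: plate controls were DMSO with enzyme for no effect and no enzyme buffer wells for full effect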
Platelet DG rel – inhibitors of platelet dense granule secretion, primary screen, cell-based, MLPCN, human platelets; human platelet-rich plasma, SFLLRN dense granule ATP release, luminescence; inhibition, %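 (compounds screened at 7.5 µM in platelet-rich plasma)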; 0.22% of 300,000 active;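 active = mean replicate score, as percent of positive control, at or above 50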
SENP8 block-1 – SENP8 protease inhibitors, primary screen, biochemical, luminescence. Sentrin-specific protease 8 (Homo sapiens), Q96LD8. purified SENP8, Z-RLRGG-aminoluciferin cleavage. inhibition, % at 10 µM. 1.2% of 330,000 active; in the data active = inhibition above about 50%
SENP1 inh – human SENP1 catalytic domain inhibitors, primary screen, biochemical, FRET, uHTS | 0.21% of 360,000 active | recombinant SENP1 catalytic domain, CyPet-SUMO1-YPet FRET cleavage | inhibition, % at 10 µM | AID 624204, 2012;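 active = inhibition at least 30% at 10 µM, raw YFP signal under a set limit, fluorescence ratio 0.5 to 1.5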;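 also: 0% = enzyme with DMSO and 100% = no enzyme wells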
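Test system: recombinant human SENP1 catalytic domain, His6-tagged / Medium: pH 8 Tris buffer with EDTA, NaCl, BME, BSA, NP40, catalase / Also added: SUMO1 FRET substrate flanked by Cypet and Ypet, 25 nM / Times: 50 min reaction at room temperature / Signal: FRET, CFP and YFP emission / Control set: no-enzyme low control and enzyme-plus-DMSO high control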
SENP6 block – SENP6 protease inhibitors, primary screen, biochemical, luminescence, uHTS | Recombinant SENP6 catalytic domain, aminoluciferin luminescence | inhibition, % at 10 µM | 1.8% of 330,000 active | AID 2599, 2010;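 active = inhibition above about 50% at the single tested dose, limit read from the data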;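 also: plate controls were DMSO wells with enzyme for no effect and DMSO wells lacking enzyme for full effect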
Target sequence (Q9GZR1 628-1112 limits assumed): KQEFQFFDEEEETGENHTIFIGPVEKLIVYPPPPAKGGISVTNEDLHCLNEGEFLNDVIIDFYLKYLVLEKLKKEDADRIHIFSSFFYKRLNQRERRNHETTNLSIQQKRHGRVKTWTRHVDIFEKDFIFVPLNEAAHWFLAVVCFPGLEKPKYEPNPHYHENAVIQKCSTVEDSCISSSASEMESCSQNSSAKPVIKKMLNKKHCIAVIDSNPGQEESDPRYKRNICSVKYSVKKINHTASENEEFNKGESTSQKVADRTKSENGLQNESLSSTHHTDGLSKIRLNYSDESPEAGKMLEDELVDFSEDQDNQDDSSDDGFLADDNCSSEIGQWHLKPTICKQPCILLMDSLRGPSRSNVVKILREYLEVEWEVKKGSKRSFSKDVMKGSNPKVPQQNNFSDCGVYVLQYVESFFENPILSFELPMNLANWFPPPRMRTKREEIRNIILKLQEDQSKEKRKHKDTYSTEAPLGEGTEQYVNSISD
SENP8 block-2 – human SENP8 protease inhibitors, primary screen, biochemical, fluorescence, Nedd8 protein substrate, uHTS; AID 602440, 2012; recombinant SENP8; 0.64% of 360,000 active; Sentrin-specific protease 8 (Homo sapiens), Q96LD8; inhibition, % at 20 µM; in the data active = inhibition mostly above about 40%, no sharp cut-off; inactive = mostly below about 27%
SENP8 confirm – SENP8 protease inhibitors, retest, confirmation, biochemical, luminescence, single concentration; shares compounds with SENP7 inh; Recombinant SENP8, Z-RLRGG-aminoluciferin luminescence, 60 min; inhibition, % at 12.5 µM; 40% of 6,200 active;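 active = mean inhibition across replicates above about 50%, limit read from the data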
SENP6 conf – SENP6 protease inhibitors, confirmation, biochemical, luminescence, single concentration; shares compounds with SENP7 inh; recombinant SENP6, Z-RLRGG-aminoluciferin luminescence; inhibition, % at 12.5 µM; 58% of 6,200 active; AID 488915, 2010
SENP7 confirm – SENP7 protease inhibitors, retest, confirmation, biochemical, luminescence, single concentration | shares compounds with SENP7 inh | recombinant SENP7, Z-RLRGG-aminoluciferin luminescence, 40 min | inhibition, % at 12.5 µM | 69% of 6,200 active | AID 488917, 2010
Casp3 SENP sel – caspase-3 protease inhibitors, confirmation, selectivity assay for SENP inhibitor project, biochemical, single concentration; shares compounds with SENP7 inh; purified caspase-3, Z-DEVD-aminoluciferin luminescence, 60 min; inhibition, % at 12.5 µM; 60% of 6,200 active;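 active = mean inhibition above about 50%, limit read from the data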;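 also: plate controls were enzyme with DMSO for no effect and wells without caspase-3 for full effect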
SENP luc ctr – counter-screen for SENP inhibitors: luminescence interference; AID 488919; 39% of 6,200 active; inhibition, % at 12.5 µM; Pre-incubated SENP8/Z-RLRGG-aminoluciferin, luciferase luminescence interference; shares compounds with SENP7 inh;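 active = mean inhibition above about 50% when retested at one dose, limit read from the data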;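 also: plate controls were DMSO wells with completed reaction for no effect and substrate without enzyme for full effect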
Numbers without * were called inactive.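 The calls were made as follows, unless noted: active = mean inhibition above about 50% in the one-dose retest (limit read from the data); inactive = the rest.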

What do the screens show for `COc1cc(/C=C/c2ccc3cccc(O)c3n2)cc(Cl)c1OC`?
SENP7 inh: 55*; Platelet DG rel: -1; SENP8 block-1: 47; SENP1 inh: 7; SENP6 block: 58*; SENP8 block-2: -63; SENP8 confirm: -15; SENP6 conf: 23; SENP7 confirm: -3; Casp3 SENP sel: 13; SENP luc ctr: 5

Results for C=CCNC(=O)N1CCCC(N2CCN(c3ccccc3OC)CC2)C1 (centres undefined) ?
SENP7 inh: 0; Platelet DG rel: -1; SENP8 block-1: 4; SENP1 inh: 2; SENP6 block: -12; SENP8 block-2: -14

How did CN(C)c1ccc(-c2nnc(-c3ccccc3F)o2)cc1 do in these assays?
SENP7 inh: 85*; Platelet DG rel: 0; SENP8 block-1: 77*; SENP1 inh: -19; SENP6 block: 87*; SENP8 block-2: -393; SENP8 confirm: 34; SENP6 conf: 67*; SENP7 confirm: 74*; Casp3 SENP sel: 79*; SENP luc ctr: 32

Results for COc1cc(/C=C2/SC(=S)N(Cc3ccccc3)C2=O)ccc1OS(C)(=O)=O ?
SENP7 inh: -2; Platelet DG rel: -2; SENP8 block-1: 4; SENP1 inh: 2; SENP6 block: -7; SENP8 block-2: 18

How did CCN1CCc2c(sc(NC(=S)NC(=O)c3ccccc3)c2C#N)C1 do in these assays?
SENP7 inh: 46; Platelet DG rel: 0; SENP8 block-1: 14; SENP1 inh: -18; SENP6 block: 56*; SENP8 block-2: -47; SENP8 confirm: 28; SENP6 conf: 27; SENP7 confirm: 34; Casp3 SENP sel: 44; SENP luc ctr: 18

How did COc1ccc(C(c2nnnn2CC2CCCO2)N2CCN(c3ccc(F)cc3)CC2)cc1 (centres undefined) do in these assays?
SENP7 inh: 2; Platelet DG rel: 11; SENP8 block-1: -2; SENP1 inh: 1; SENP6 block: -20; SENP8 block-2: 14

Results for CCOC(=O)/C(=N\Nc1ncnc2ccccc12)c1ccc(OC)cc1 ?
SENP7 inh: 65*; Platelet DG rel: -3; SENP8 block-1: 74*; SENP1 inh: -13; SENP6 block: 77*; SENP8 block-2: 15; SENP8 confirm: 24; SENP6 conf: 70*; SENP7 confirm: 90*; Casp3 SENP sel: 48; SENP luc ctr: 8

How did COc1ccc(C)cc1Nc1n[n+](-c2ccccc2)c(-c2ccc(NC(C)=O)cc2)s1 do in these assays?
SENP7 inh: 6; Platelet DG rel: 1; SENP8 block-1: -6; SENP1 inh: 4; SENP6 block: -18; SENP8 block-2: -8

What do the screens show for `COc1ccc(-c2cc3ccc(OCc4nn[nH]n4)cc3oc2=O)cc1OC`?
SENP7 inh: 65*; Platelet DG rel: 14; SENP8 block-1: 51*; SENP1 inh: -24; SENP6 block: 76*; SENP8 block-2: -301; SENP8 confirm: 67*; SENP6 conf: 66*; SENP7 confirm: 91*; Casp3 SENP sel: 85*; SENP luc ctr: 72*

Results for C(=N\N=C\c1ccccc1)/c1ccccc1 ?
SENP7 inh: 69*; Platelet DG rel: -4; SENP8 block-1: 65*; SENP1 inh: 3; SENP6 block: 83*; SENP8 block-2: 5; SENP8 confirm: -2; SENP6 conf: 67*; SENP7 confirm: 94*; Casp3 SENP sel: 62*; SENP luc ctr: 10

What do the screens show for `COC(=O)c1c(S(N)(=O)=O)c2ccccc2n1C`?
SENP7 inh: -9; Platelet DG rel: -1; SENP8 block-1: -13; SENP1 inh: 1; SENP6 block: -5; SENP8 block-2: -127

Results for O=C(CNC(=O)c1ccco1)Nc1ccc(N2CCCCCC2)cc1 ?
SENP7 inh: 1; SENP8 block-1: 1; SENP1 inh: 0; SENP6 block: -1; SENP8 block-2: 10

How did CCOc1ccc2nc(NC(=S)N(C)C)sc2c1 do in these assays?
SENP7 inh: 57*; Platelet DG rel: 9; SENP8 block-1: 49; SENP1 inh: 0; SENP6 block: 77*; SENP8 block-2: 14; SENP8 confirm: 71*; SENP6 conf: 69*; SENP7 confirm: 92*; Casp3 SENP sel: 58*; SENP luc ctr: 82*

What do the screens show for `COc1ccc(NC(=S)NC(=O)c2cccnc2)cc1`?
SENP7 inh: 4; Platelet DG rel: 0; SENP8 block-1: 1; SENP1 inh: 0; SENP6 block: -2; SENP8 block-2: 16

What do the screens show for `FC(F)(F)c1nnc2n1N=C(c1ccccc1)CS2`?
SENP7 inh: 3; Platelet DG rel: 21; SENP8 block-1: -8; SENP1 inh: 3; SENP6 block: -9; SENP8 block-2: 19

How did CCN(C[C@H]1N[C@@](CC)(C(=O)OC)[C@H]2C(=O)N(C)C(=O)[C@@H]12)S(=O)(=O)c1ccc(C(C)(C)C)cc1 do in these assays?
SENP7 inh: 1; SENP8 block-1: -4; SENP1 inh: -1; SENP6 block: -7; SENP8 block-2: 0

What do the screens show for `C[C@H](CO)N1C[C@H](C)[C@@H](CN(C)S(=O)(=O)c2ccccc2F)OCc2cnnn2CCCC1=O`?
SENP1 inh: 0; SENP8 block-2: 4

How did COc1ccc(/C=N/n2c(SC)nnc(C(C)(C)C)c2=O)cc1OC do in these assays?
SENP7 inh: -1; Platelet DG rel: 7; SENP8 block-1: 0; SENP1 inh: 0; SENP6 block: -6; SENP8 block-2: 19
